ChEMBL document CHEMBL1123644, “Potential antitumor agents. 53. Synthesis, DNA binding properties, and biological activity of perimidines designed as "minimal" DNA-intercalating agents” (J Med Chem, 1987)
The source made the active and inactive calls. The rule behind the calls is not given here.

Columns and labels:
[1] = test system: L1210; test: In vitro growth inhibition of murine leukemia L1210 cells after 40 hours exposure.; type: functional, cell-based; details: Mus musculus, L1210, 40 h
[2] = test system: Nucleic Acid; test: The compound was tested for DNA (from Escherichia coli plasmid pNZ116 ) binding constant to poly[d(A-T)] determined by ethidium bromide displacement; type: nucleic-acid assay
Outline: (§1)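 Binding constants to poly[d(A-T)] and poly[d(G-C)] were determined by ethidium bromide displacement.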

[3] = test system: Nucleic Acid; test: The compound was tested for DNA (from Escherichia coli plasmid pNZ116 ) binding constant to poly[d(G-C)] determined by ethidium bromide displacement; type: nucleic-acid assay; outline: as §1
[4] = test system: P388; test: Percent increase in life span of drug treated tumor( P388 leukemia cells)-bearing animal compared to that of untreated tumor bearing control when treated at optimal dose; Compound inactive at all dose levels up to toxic ones; type: functional; details: Mus musculus
[5] = test system: P388; test: Optimal dose administered intraperitoneally as a solution in 0.1 mL of 30% v/v ethanol-water on days 1,5 and 9 after intraperitoneal inoculation of 10 e6 P388 leukemia cells; type: functional, Mus musculus
[6] = The pKa value spectrophotometrically in water at 25 degree Centigrade; type: physicochemical
[7] = test system: P388; test: Percent increase in life span of drug treated tumor( P388 leukemia cells)-bearing animal compared to that of untreated tumor bearing control when treated at optimal dose; NA means not active; type: functional; details: Mus musculus
[8] = test system: P388; test: Percent increase in life span of drug treated tumor( P388 leukemia cells)-bearing animal compared to that of untreated tumor bearing control when treated at optimal dose; type: functional, Mus musculus
[9] = test system: P388; test: Optimal dose administered intraperitoneally as a solution in 0.1 mL of 30% v/v ethanol-water on days 1,5 and 9 after intraperitoneal inoculation of 10 e6 P388 leukemia cells; ND means no data; type: functional, Mus musculus
[10] = test system: P388; test: Percent increase in life span of drug treated tumor( P388 leukemia cells)-bearing animal compared to that of untreated tumor bearing control when treated at optimal dose; NA means not active compound inactive at all dose levels up to toxic ones; type: functional; details: Mus musculus

| Compound | IC50 [1] [nM] | Log K [2] | Log K [3] | OD [5] [mg/kg/day] | further results |
| --- | --- | --- | --- | --- | --- |
| O=C(NCCN1CCCCC1)C1=Nc2cccc3cccc(c23)N1 | 1300 | – | – | – | – |
| CN(C)CCNC1=Nc2cccc3cccc(c23)N1 | 2500 | 5.77 | 5.9 | 65 | ILS [4]: inactive |
| CCN(CC)CCNC(=O)C1=Nc2cccc3cccc(c23)N1 | 1100 | – | – | – | – |
| CN(C)CCCCNC(=O)C1=Nc2cccc3cccc(c23)N1 | 1500 | – | – | – | – |
| CN(C)CCCCN1C=Nc2cccc3cccc1c23 | 2200 | – | – | – | pKa [6]: 5.3 |
| CN(C)CCCNC1=Nc2cccc3cccc(c23)N1 | 4000 | – | – | – | – |
| CN(C)CCNC(=O)C1=Nc2cccc3cncc(c23)N1 | 21700 | 5.71 | 5.88 | 65 | ILS [4]: inactive |
| CN(C)CCNC(=O)CC1=Nc2cccc3cccc(c23)N1 | 16700 | 5.74 | 5.88 | 65 | ILS [7]: inactive |
| CN(C)CCSC1=Nc2cccc3cccc(c23)N1 | 1800 | 5.78 | 6.1 | 150 | pKa [6]: 2.66; ILS [4]: inactive |
| CN(C)CCN1C(=O)c2cccc3cccc(c23)C1=O | 1600 | 5.46 | 5.87 | – | ILS [8]: 31%; OD [9]: 150 mg/kg/day |
| CN(C)CCNC(=O)C1=Nc2cccc3cccc(c23)N1 | 440 | 6.51 | 6.51 | 150 | pKa [6]: 1.74; ILS [4]: inactive |
| O=C(NCCN1CCOCC1)C1=Nc2cccc3cccc(c23)N1 | 14100 | – | – | – | – |
| CN(C)CCCCN1C(=O)c2cccc3cccc(c23)C1=O | 1900 | – | – | – | – |
| CN(C)CCCSC1=Nc2cccc3cccc(c23)N1 | 5700 | – | – | – | – |
| CN(C)CCCNC(=O)CC1=Nc2cccc3cccc(c23)N1 | > 21000 | – | – | – | – |
| CN(C)CCCN1C=Nc2cccc3cccc1c23 | 15300 | – | – | 150 | pKa [6]: 5.1; ILS [10]: inactive |
| CN(C)CCCNC(=O)C1=Nc2cccc3cccc(c23)N1 | 870 | – | – | – | – |
| CN(C)CCN1C=Nc2cccc3cccc1c23 | 20000 | 5.17 | 5.31 | 150 | pKa [6]: 4.64; ILS [4]: inactive |
